Most compounds without a hit are left out; they make up all but 2.2% or so of the library.
rCAG RNA binder: binders of r(CAG) RNA repeats, primary screen, biochemical, fluorescence | inhibition, % at 3 µM | r(CAG) RNA repeat, TO-PRO-1 dye displacement fluorescence | 370,000 tested, 1.3% active;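 active means inhibition above the plate cutoff, the mean of all test compounds on that plate plus 3 SD, cut at about 35% in these data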;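 further: 0% = DMSO alone and 100% = 100 µM mitoxantrone as full dye displacement; higher means more dye released from RNA so lower well fluorescence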
NadD block: inhibitors of S. aureus NadD, primary screen, biochemical, colorimetric, uHTS. Nicotinate-nucleotide adenylyltransferase NadD (Staphylococcus aureus N315). purified NadD enzyme, colorimetric absorbance read-out. inhibition, % at 20 µM. 360,000 tested, 0.78% active. AID 602399, 2012; in the data active means inhibition above about 26%
ARFGAP1 inhibitor: inhibitors of rat ARFGAP1 GAP activity, primary screen, biochemical, fluorescence polarization, GDP tracer | ADP-ribosylation factor GTPase-activating protein 1 (Rattus norvegicus), Q62848 | Arfgap1-stimulated ARF1 GTP hydrolysis, GDP FP detection | inhibition, % at 16.5 µM | 360,000 tested, 0.26% active | AID 651572, 2012;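 active means inhibition above a per-plate limit, mean inhibition of low control wells plus 3 SD, cut at about 25% in these data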;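 further: 0% = DMSO wells with enzyme and 100% = wells lacking Arfgap1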
Target sequence (Q62848 1-136 limits assumed): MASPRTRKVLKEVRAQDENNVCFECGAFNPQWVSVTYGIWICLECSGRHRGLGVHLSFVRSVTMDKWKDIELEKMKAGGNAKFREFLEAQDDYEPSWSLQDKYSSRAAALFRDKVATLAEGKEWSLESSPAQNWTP
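Material: rat Arfgap1 catalytic domain, aa 1-136; also added: human ARF1(Δ1-17)-GTP substrate; compound dosing: one concentration, 16.5 µM, DMSO 1.26%; incubation: GTP hydrolysis reaction 2 h at 25 °C; measured by: Tracer-displacement fluorescence polarization with EDTA stop, 620/688 nm; evaluation: % inhibition from polarization; repeats: one replicate per compound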
ASAP1 inh: inhibitors of human ASAP1 ArfGAP activity, primary screen, biochemical, fluorescence polarization; inhibition, % at 16.5 µM; Arf-GAP with SH3 domain, ANK repeat and PH domain-containing protein 1 (Homo sapiens), …; ASAP1-stimulated ARF1 GTP hydrolysis, GDP FP detection; 360,000 tested, 0.19% active; in the data active means inhibition above about 25%;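 further: 0% = vehicle with enzyme and substrate and 100% = no enzyme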
Target sequence (Q9ULH1 325-724 limits assumed): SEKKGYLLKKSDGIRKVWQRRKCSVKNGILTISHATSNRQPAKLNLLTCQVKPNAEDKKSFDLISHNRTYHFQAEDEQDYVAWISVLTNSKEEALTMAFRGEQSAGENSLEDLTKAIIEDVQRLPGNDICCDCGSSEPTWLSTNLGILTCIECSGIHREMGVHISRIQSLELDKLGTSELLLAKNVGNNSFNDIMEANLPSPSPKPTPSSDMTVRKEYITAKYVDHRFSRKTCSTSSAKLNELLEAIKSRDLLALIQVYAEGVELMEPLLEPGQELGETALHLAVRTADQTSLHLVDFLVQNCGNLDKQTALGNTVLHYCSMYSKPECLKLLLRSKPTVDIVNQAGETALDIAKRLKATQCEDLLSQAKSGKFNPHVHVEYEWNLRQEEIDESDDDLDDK
rCAG bind conf: small molecules binding CAG repeat RNA – biochemical, fluorescence, confirmation; r(CAG) RNA repeat, TO-PRO-1 dye displacement fluorescence; shares compounds with rCAG RNA binder; AID 652065, 2013; 4,300 tested, 70% active; inhibition, % at 3 µM;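 active means inhibition above a per-plate cutoff, the mean inhibition of sample wells plus 3 SD, cut at about 35% in these data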;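 further: loss of TO-PRO-1 fluorescence as compound displaces dye from 1x1 AA loop RNA; 0% = DMSO only wells and 100% = 100 µM mitoxantrone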
dCAG dye counter: displacement of TO-PRO-1 from CAG DNA duplex, counter-screen for rCAG RNA repeat binder project, biochemical, fluorescence, TO-PRO-1 dye, d(CAG) DNA oligo | 4,300 tested, 94% active | inhibition, % at 3 µM | shares compounds with rCAG RNA binder | d(CAG) DNA oligo TO-PRO-1 dye displacement;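 active means inhibition above its plate's cutoff, the mean test-well inhibition plus 3 SD, cut at about 4.8% in these data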;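 further: 0% = DNA dye mix with DMSO and 100% = 100 µM mitoxantrone; hits displace the dye from DNA and so lower well fluorescence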
DNA CAG DR: inhibitors of DNA CAG/GTC TO-PRO-1 complex, dose response, counter-screen for rCAG RNA repeat binder project, biochemical, fluorescence, TO-PRO-1 dye | shares compounds with rCAG RNA binder | 250 tested, 20% active | DNA CAG/GTC duplex TO-PRO-1 dye displacement fluorescence | IC50, µM; in the data active means IC50 below about 10 µM
* = called active by the depositor; i = inactive; · = no result shown.

SMILES	rCAG RNA binder	NadD block	ARFGAP1 inhibitor	ASAP1 inh	rCAG bind conf	dCAG dye counter	others
CCOC(=O)C1=C(C)Nc2ccccc2N/C1=N\S(=O)(=O)c1ccc(Cl)cc1	35*	-2	3	0	27	4.9*
Cc1cccc(OCC(=O)Nc2ccc(S(=O)(=O)Nc3onc(C)c3C)cc2)c1C	41*	-3	3	-17	26	6.5*
Cc1cccc(OCCCC(=O)Nc2ccc(S(=O)(=O)Nc3nccs3)cc2)c1C	59*	0	-15	7	49*	17*
CC(=O)Nc1ccc(S(=O)(=O)Nc2cccc(C(=O)Nc3ccccc3C(=O)O)c2)cc1	47*	-5	-1	11	18	4.7*
O=C(Nc1ccc(Cl)cc1)Nc1ccccc1NS(=O)(=O)c1cccs1	43*	0	-3	4	39*	10*
O=C(O)c1ccc(Cl)c(S(=O)(=O)N2CCC(Cc3ccccc3)CC2)c1	62*	1	-7	8	45*	13*
COc1cccc(NC(=O)Nc2nnc(Cc3ccccc3F)s2)c1	40*	-6	-9	7	22	14*
Cc1cc(C)cc(NC(=S)N(Cc2ccc(Br)cc2)Cc2ccc(C(=O)O)cc2)c1	65*	9	-1	10	68*	27*
CCCNC(=O)C1(C)CCCN(C(=O)c2cc(C)nn2C(C)(C)C)C1 (stereo not drawn)	-2	-1	9	-9	·	·
Cc1ccccc1C(=O)N[C@H](C(=O)N1CCC[C@H]1C(=O)NCCc1ccccc1Cl)c1ccccc1	0	·	-5	-7	·	·
Cc1cc2c(c(=O)o1)[C@@]1(C(=O)Nc3ccccc31)C1=C(CCCC1=O)O2	1	·	-2	-1	·	·
Cc1cc(Br)cn2c(Cc3ccsc3)c(-c3ccco3)nc12	15	23	-16	2	·	·
Cc1ccc(S(=O)(=O)N2C[C@@H]3CCCC[C@@H]3[C@@H](C)[C@H]2c2cn(Cc3ccccc3)c3ncccc23)cc1	3	9	-1	-13	·	·
Cc1nc2c(C(=O)NCc3ccccc3Cl)c[nH]n2c(=O)c1Cl	81*	29	-2	-5	58*	21*
COc1ccccc1NS(=O)(=O)c1cc(NC(=O)C(C)C)ccc1N1CCCCC1	6	10	10	0	·	·
O=C(O)c1ccc(N/N=C/c2cn(Cc3ccc(F)cc3)c3ccccc23)cc1	81*	18	0	-11	75*	35*
O=C(COc1ccc(F)cc1Cl)Nc1ccc(S(=O)(=O)Nc2nccs2)cc1	43*	-5	0	13	40*	13*
CCCn1nc(C(=O)Nc2ccc(S(=O)(=O)Nc3nccs3)cc2)c2ccccc2c1=O	65*	14	-10	0	56*	23*
CC1CCc2c(sc3nc(CN4CCOCC4)nc(NS(=O)(=O)c4cccc([N+](=O)[O-])c4)c23)C1 (stereo not drawn)	62*	22	0	1	71*	28*	DNA CAG DR=i
O=C(NC(c1ccc(Cl)cc1)c1cnccn1)C1CCN(Cc2cccc(C(F)(F)F)c2)CC1 (stereo not drawn)	-1	-1	-8	-2	·	·
CCCn1nc(C(=O)Nc2cc(S(=O)(=O)Nc3ccc(OC)cc3)ccc2O)c2ccccc2c1=O	62*	11	8	-6	54*	19*
Cc1cc(=O)[nH]c(SCC(=O)Nc2ncc(S(=O)(=O)c3ccc([N+](=O)[O-])cc3)s2)n1	26	11	3	7	·	·
COC(=O)[C@]12C[C@H](CC(=O)N3CCSCC3)C(=O)N(Cc3ccc4c(c3)OCO4)C1=C[C@H](C(C)(C)C)O[C@@H]2C	-1	·	3	-5	·	·
CCc1ccc(OCC(=O)Nc2ccc(S(=O)(=O)Nc3cc(C)on3)cc2)c(Br)c1	78*	10	4	4	74*	28*	DNA CAG DR=i
COC(=O)c1cc(-c2ccc(C(C)(C)C)cc2)c(=O)n2c1CCC2	-1	·	·	·	·	·
SMILES	rCAG RNA binder	NadD block	ARFGAP1 inhibitor	ASAP1 inh	rCAG bind conf	dCAG dye counter	others
CN(C)S(=O)(=O)c1ccc(C(=O)Nc2ccccc2C(=O)O)cc1	24	-2	7	-8	·	·
CCOc1ccccc1-c1cncc(NC)n1	0	5	13	-10	·	·
CSc1nnc2c(n1)C[C@H](c1ccccc1)[C@@H](C)[C@@H](C(=O)N1CCCC1)C2	3	·	·	·	·	·
O=S(=O)(Nc1ncnc2sc3c(c12)CCC3)c1cc(F)ccc1F	3	-4	-11	3	·	·
O=C(O)/C=C/c1ccc(S(=O)(=O)Nc2ccccc2C(=O)Nc2ccc(F)cc2)cc1	20	-9	2	-7	·	·
COc1cccc(/C=C2\SC(=S)NC2=O)c1OS(=O)(=O)c1ccc(NC(C)=O)cc1	69*	1	11	-1	32	9.3*
Cc1cccc(Nc2nnc(SCC(=O)Nc3ccc(C(=O)O)cc3)s2)c1	17	-3	-3	6	·	·
N#CC1=C2N=C(N)c3ccccc3N2C2=C(C(=O)CCC2)C1c1ccccc1F (stereo not drawn)	-5	1	9	-5	·	·
Cn1c2ccccc2c2cc(/C=C(\NC(=O)c3ccccc3)C(=O)O)ccc21	37*	1	2	11	26	8.0*
Cn1c(COc2ccccc2)nnc1SCC(=O)Nc1ccc(S(=O)(=O)Nc2nccs2)cc1	49*	·	·	·	47*	18*
CCN(c1ccccc1)S(=O)(=O)c1cc(NC(=O)CSc2n[nH]c(=O)[nH]c2=O)ccc1Cl	48*	5	-3	-3	32	15*
N#C/C(C(=O)Nc1ccc(Cl)cc1)=C(/S)Nc1ccccc1	56*	20	0	8	71*	24*	DNA CAG DR=i
NS(=O)(=O)c1cccc(Nc2nc3ccccc3nc2NS(=O)(=O)c2ccc(Cl)cc2)c1	90*	8	17	2	89*	68*
C=Cc1c(C)c2cc3[nH]c(cc4nc(cc5nc(cc1[nH]2)C(C)=C5CCC(=O)O)C(CCC(=O)O)=C4C)c(C)c3C=C	90*	6	-78	-70	87*	57*
COc1cc(CNc2cccc3[nH]c(C(F)(F)F)nc23)cc(OC)c1	44*	15	17	-1	35*	18*
